High-throughput results: PubChem, several laboratories
Rows were chosen to be rich in hits. Some 3.9% of all compounds tested hit in one or more screens of this group.
CRFR2-BP ag: agonists of CRF-BP/CRF-R2 complex, primary screen, cell-based, HEK293, calcium dye fluorescence, uHTS | CRF-binding protein / CRF receptor 2 complex (human) | calcium dye fluorescence (FLIPR); percent of saturating CRF peptide response | activation, % at 13.2 µM | 350,000 compounds, 0.46% hits;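 active = activation of at least 50%, plus an integration ratio under a set limit after plate pattern correction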;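 also: plate controls were neutral control wells without compound for no effect and CRF at EC100 for full effect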
CRFBP-R2 block: antagonists of CRF-BP/CRF-R2 complex, primary screen, cell-based, HEK293, calcium dye fluorescence, uHTS; CRF-induced calcium fluorescence; 350,000 compounds, 0.59% hits; inhibition, % at 11.8 µM;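 active = inhibition of the ligand-induced calcium signal above about 50% at the single tested concentration, limit read from the data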
ANO1 activ: TMEM16A chloride channel activators or potentiators, primary screen, cell-based, HTS | Anoctamin-1 (Mus musculus), Q8BHY3 | HEK293 TMEM16A/YFP-H148Q/I152L, iodide quench fluorescence; hits give low values | B-score at 10 µM | 340,000 compounds, 0.3% hits | AID 623877, 2012;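 active = fluorescence-ratio B-score plate-corrected deviation score at least 3 library SD below zero, with starting fluorescence score within 5 deviations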;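 also: channel opened by trigger with iodide after compound preincubation; score built on the fluorescence ratio of max minus min over baseline; more negative score means more quench and so TMEM16A activation or potentiation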
Target sequence (Q8BHY3 whole entry, looked up): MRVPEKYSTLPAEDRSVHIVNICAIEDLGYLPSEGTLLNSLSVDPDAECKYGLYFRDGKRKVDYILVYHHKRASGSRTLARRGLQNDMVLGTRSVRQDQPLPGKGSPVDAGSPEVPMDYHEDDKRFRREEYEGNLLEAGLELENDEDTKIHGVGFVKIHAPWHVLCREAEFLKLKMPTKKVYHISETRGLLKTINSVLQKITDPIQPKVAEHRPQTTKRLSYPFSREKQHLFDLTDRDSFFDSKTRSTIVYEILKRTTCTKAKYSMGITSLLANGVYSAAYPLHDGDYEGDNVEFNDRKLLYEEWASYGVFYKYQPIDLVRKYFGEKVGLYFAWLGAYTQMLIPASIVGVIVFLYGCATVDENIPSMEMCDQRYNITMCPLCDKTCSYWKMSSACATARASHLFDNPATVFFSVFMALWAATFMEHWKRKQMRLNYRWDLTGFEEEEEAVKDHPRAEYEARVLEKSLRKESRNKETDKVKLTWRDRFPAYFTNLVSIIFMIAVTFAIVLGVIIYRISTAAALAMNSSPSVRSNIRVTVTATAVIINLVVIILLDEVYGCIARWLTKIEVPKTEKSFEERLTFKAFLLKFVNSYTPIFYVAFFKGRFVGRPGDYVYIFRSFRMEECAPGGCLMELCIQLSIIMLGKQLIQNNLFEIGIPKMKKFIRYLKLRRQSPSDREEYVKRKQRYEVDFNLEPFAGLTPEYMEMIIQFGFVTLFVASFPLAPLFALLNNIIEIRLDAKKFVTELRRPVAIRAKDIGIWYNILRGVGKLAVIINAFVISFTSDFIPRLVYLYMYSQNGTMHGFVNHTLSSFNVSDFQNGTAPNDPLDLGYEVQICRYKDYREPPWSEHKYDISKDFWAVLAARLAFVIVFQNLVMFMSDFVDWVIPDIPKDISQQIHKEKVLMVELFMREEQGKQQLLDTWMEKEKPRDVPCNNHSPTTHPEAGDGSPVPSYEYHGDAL
ANO1 block: TMEM16A chloride channel inhibitors, primary screen, cell-based, HTS | Anoctamin-1 (Mus musculus), Q8BHY3 | HEK293 TMEM16A/YFP iodide influx fluorescence, ionomycin | normalized B-score (activity score, 25-100; higher = stronger inhibition) at 10 µM | 310,000 compounds, 1.2% hits;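 active = ratio plate-corrected score three or more library SD toward inhibition, starting fluorescence score within five deviations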;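 also: score derived from kinetic fluorescence span divided by baseline fluorescence per well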
TAAR1 agonist: human TAAR1 agonists, primary screen, Fluo-8 calcium fluorescence, CHO RD-HGA16 cells | vehicle wells 0%, saturating PEA agonist 100% | 360,000 compounds, 0.99% hits | activation, % at 3 µM | Trace amine-associated receptor 1 (Homo sapiens), Q96RJ0 | AID 624467, 2012;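 active = activation above the mean activation of all test compounds in the run plus 3 SD, cut at about 38% in these data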
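Test system: RD-HGA16 (CHO) cells co-expressing Gα16 and hTAAR1 / Benchmarks: DMSO vehicle as 0%, PEA at EC100 as 100% / Repeats: no replicates (n 1) / Measure: % activation from peak over basal fluorescence ratio, DMSO-to-PEA scaled / Timing: 17-24 h plating, Fluo-8 75 min 37 °C, 30 min RT / Technique: kinetic Fluo-8 calcium fluorescence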
TAAR1 antagonist: human TAAR1 antagonists, primary screen, Fluo-8 calcium fluorescence, CHO RD-HGA16 cells; AID 624466, 2012; inhibition, % at 3 µM; 360,000 compounds, 1.5% hits; antagonist;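 active = inhibition above a per-plate cutoff, the mean inhibition of test compounds on that plate plus 3 SD, cut at about 49% in these data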;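 also: 0% = DMSO plus EC80 beta-PEA response and 100% = DMSO alone without agonist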
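Test system – hTAAR1-expressing CHO RD-HGA16 cells, Gα16-coupled · Reagent – β-PEA at EC80 concentration, post-compound challenge · Compound dosing – 3 µM, single point · Timing – 140 s kinetic read after compound, 140 s after agonist · Detection – Fluo-8 intracellular calcium dye fluorescence, real-time kinetic reads · Control set – DMSO and EC80 PEA controls · Repeats – n of 1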
* hit, by the source's call; i = inactive; · = no result given.

SMILES	CRFR2-BP ag	CRFBP-R2 block	ANO1 activ	ANO1 block	TAAR1 agonist	TAAR1 antagonist
COc1cc(-c2noc(C)c2/C=C/c2ccc(C(=O)O)cc2)cc(OC)c1OC	-1	-1	i	i	34	-4
O=C(NCc1ccc(OC(F)(F)F)cc1)c1cccc2c1C(=O)c1ccc(N3CCC(Cc4ccccc4)CC3)cc1S2(=O)=O	63*	-29	i	·	4	15
COC(=O)C(CO)Nc1ncnc2onc(-c3ccc(F)cc3)c12 (configuration not stated)	1	6	i	i	-1	-4
CCNc1nc(NCC)n2c(SCc3ccc(F)cc3)nnc2n1	0	51*	i	i	11	-1
O=C(NCc1cccc(Cl)c1)c1cccc2c(-c3cccnc3)coc12	·	·	·	·	6	55*
O=C(Nc1cc(C(F)(F)F)ccc1-n1cncn1)c1ccc(Cl)cc1	-2	82*	i	i	1	3
CNC(=O)c1[nH]cnc1C(=O)NCC(=O)OCc1ccccc1	1	-1	i	i	20	42
Cc1ccc(-c2csc(Nc3ccc(C(=O)O)cc3)[n+]2Cc2ccccc2)cc1	-7	69*	i	i	-1	9
CCOC(=O)C1CCN(C(=O)CSCc2nc(-c3ccc(OCC)cc3)oc2C)CC1	0	2	i	100*	7	25
CCC1(c2ccccc2)NC(=O)N(CC(=O)NNC(=O)COc2ccc(Cl)cc2C)C1=O (configuration not stated)	-2	-19	i	·	1	0
O=C(CC1Oc2ccccc2NC1=O)NCCc1ccccc1 (configuration not stated)	0	-7	i	i	66*	16
Cn1c(=O)cc(OCCCC(=O)Nc2cccc(Cl)c2)c2ccccc21	·	·	·	·	4	-43
O=c1c2cnn(-c3ccc(F)cc3)c2ncn1Cc1cccnc1	-1	11	i	i	3	-10
COc1ccc(/C=C2/SC(c3ccc(C)cc3)=NC2=O)cc1OC	36	-32	i	i	36	15
O=C1CCN(c2ncccc2[N+](=O)[O-])CC1	0	-1	-4.9*	i	3	-6
CC(C)Nc1nc(Cl)nc(NC2CCCCC2)n1	0	-5	i	i	2	-13
O=S(=O)(c1ccc(OC(F)(F)F)cc1)N1CCC(O)(c2cccc(C(F)(F)F)c2)CC1	15	-36	i	25*	43*	36
O=C(CCCc1nc2ccccc2s1)NCc1ccccc1	0	20	i	i	3	-7
CCOCCn1c(SCc2ccccc2)nc2c1c(=O)[nH]c(=O)n2C	-4	-20	i	i	0	-9
O=C(C[C@H]1C[C@H](C(=O)N2CCOCC2)[C@@]2(CCC3CCCC3)c3[nH]c4ccc(Cl)cc4c3CCN2C1=O)NCCN1CCOCC1	88*	-8	·	·	0	-28
CCOC(=O)C1CCCN(C(=S)Nc2ccc(S(=O)(=O)N3CCOCC3)cc2)C1 (configuration not stated)	0	12	i	·	46*	33
CCn1c(-c2c(Cl)c(C)nn2C)n[nH]c1=S	0	-5	i	i	1	-17
Cc1ccc(CN2CC(C(=O)NCCCSc3ccccc3)CC2=O)cc1 (configuration not stated)	1	56*	i	i	-2	1
CC(=O)Nc1cc(-c2ccc(N)nc2)cn2c(-c3cccc(C(F)(F)F)c3)cnc12	·	·	·	·	4	11
COC(=O)[C@]12CCCCC=C1N(Cc1ccc3c(c1)OCO3)C(=O)[C@H](CC(=O)NCC1CCCCC1)C2	·	·	·	·	6	50*
SMILES	CRFR2-BP ag	CRFBP-R2 block	ANO1 activ	ANO1 block	TAAR1 agonist	TAAR1 antagonist
Cc1ccccc1NS(=O)(=O)c1ccc(C(=O)N(C)CC(=O)Nc2ccccc2Br)cc1	-1	88*	i	·	9	10
Cc1cc(NC(=O)CSCC(=O)Nc2ccc(Cl)c(C(F)(F)F)c2)no1	-1	-18	i	i	16	-10
O=C(NCc1cccc(C(F)(F)F)c1)c1cc(-c2ccccc2)nn1CC1CC(c2cccnc2)=NO1 (configuration not stated)	3	3	i	i	18	32
Nc1nc(CSCc2ccccc2)nc(N2CCOCC2)n1	0	26	-15*	i	-2	6
CCN(CC)CCOC(=O)c1ccc(NC(=O)c2ccc(Cl)c(S(=O)(=O)N3CCCCCC3)c2)cc1	15	-34	i	25*	8	-13
Cc1cc(NC(=O)Cn2nc([N+](=O)[O-])c(Br)c2C)no1	2	9	i	i	2	-19
CCC(C)NC(=O)CN1c2cccc3cccc(c23)S1(=O)=O (configuration not stated)	-3	-20	-7.2*	i	-1	5
COc1ccc(CCN(C)C2CCCN(C(=O)c3sccc3C)C2)cc1OC (configuration not stated)	-3	20	i	i	7	-19
COc1ccc(CCNc2c(N)n(Cc3ccccc3)c(=O)[nH]c2=O)cc1OC	-2	2	i	i	11	3
Cc1ccsc1CN(C)C(=O)c1ccc(Oc2ccccc2)cc1	1	-11	i	i	-3	30
CN(C)CCN1CCc2ccccc21	0	11	i	i	18	5
O=C(NCN1CCCCC1)c1cnccn1	0	51*	i	i	20	-20
COc1ccc(Nc2nc(Cl)nc(NCc3ccco3)n2)c(OC)c1	-2	56*	i	i	9	9
Cc1c(O)ccc(/C=N/Nc2nc(-c3cccnc3)nc3ccccc23)c1O	0	-9	i	i	18	74*
C[C@H](CO)N1C[C@H](C)[C@H](CN(C)C(=O)c2cc(-c3ccccc3)on2)OCc2cnnn2CCCC1=O	-3	-8	·	·	2	-3
